Published values gathered from unrelated publications.
Each line is one published result; the experiments were not run side by side.
Target: Serine/threonine-protein kinase MRCK alpha (CDC42BPA, Homo sapiens, UniProt Q5VT25)

SMILES	assay	conditions	endpoint	result
CCS(=O)(=O)c1cc2cc(C[C@](O)(CC(C)(C)c3ccc(F)cc3C(N)=O)C(F)(F)F)[nH]c2cn1	cell-free assay, competition with immobilised ligand	1 µM	remaining binding	89%
Nc1ncnc2occ(-c3ccc(NC(=O)Nc4cc(C(F)(F)F)ccc4F)cc3)c12	enzyme activity, inhibitor	20 µM	remaining activity	0.05%
N#Cc1ccc(Nc2ccc3[nH]c(=O)[nH]c3c2)c(Cl)c1	cell-free assay, competition with immobilised ligand	1 µM	remaining binding	100%
CCN(CC)c1ccc(C2=NNC(=O)CC2C)cc1[N+](=O)[O-] (stereo not drawn)	enzyme activity, inhibitor	10 µM	remaining activity	78%
O=C1Nc2ccc(Cl)cc2C1=Cc1cc(Cl)c(O)c(Cl)c1	cell-free assay	0.5 µM	remaining signal	96.1%
CCOc1cc(-c2nncn2C)ccc1Nc1ncc2cc(C)nc(NCC(C)(C)C)c2n1	enzyme activity, inhibitor, FRET	1 µM	inhibition	< 15%
CC(C)(C)c1nc2c(s1)c1nc(N)ncc1c1ccc(NS(=O)(=O)c3c(F)cccc3F)c(F)c12	enzyme activity, inhibitor, radiometric	1 µM	remaining activity	82%
CCCOc1ccc(OC)c(F)c1C(=O)c1ccc(C(=O)N[C@@H]2CNC[C@H]2NC(=O)c2ccc3[nH]ncc3c2)cc1	enzyme activity, inhibitor	0.5 µM	remaining activity	27%
CNC(=O)c1cc(Oc2ccc(NC(=O)Nc3ccc(Cl)c(C(F)(F)F)c3)cc2)ccn1	enzyme activity, inhibitor	10 µM	inhibition	2%
CC1=C(C#N)[C@@H](c2ccc3[nH]nc(C)c3c2)C(C#N)=C(c2ccc(Cl)cc2)N1	cell-free assay, competition with immobilised ligand	1 µM	remaining binding	82.2%
N#CCCc1ccc2c(c1)-c1[nH]c3ccc([N+](=O)[O-])cc3c1CC(=O)N2	cell-free assay	0.5 µM	remaining signal	73.1%
C[C@H](NC(=O)c1cnc2n1[C@](C)(Cc1ccc(C#N)cc1)C(=O)N2c1cc(Cl)c(F)c(Cl)c1)C(=O)NC1(c2ccccn2)CC1	cell-free assay, competition with immobilised ligand	1 µM	remaining binding	100%
Cc1ccc(Nc2nccc(N(C)c3ccc4c(C)n(C)nc4c3)n2)cc1S(N)(=O)=O	enzyme activity, inhibitor	10 µM	inhibition	1%
Cc1ccc(NC(=O)c2ccc(C)c(C(F)(F)F)c2)cc1C#Cc1nn(C2CCC(O)CC2)c2ncnc(N)c12 (stereo not drawn)	cell-free assay, inhibitor	10 µM	remaining signal	101%
Cc1sc(C(=O)NC2COC2)cc1-n1cc(NC(=O)Nc2c(F)cccc2Cl)cn1	enzyme activity, inhibitor	10 µM	remaining activity	104%
